# Test results reported in ChEMBL document CHEMBL3351414, “Novel 9'-substituted-noscapines: synthesis with Suzuki cross-coupling, structure elucidation and biological evaluation” (Eur J Med Chem, 2014).
# pIC50: −log10 of the molar value. Active and inactive are the calls of the source. No cut-off for these calls is given here.
# Key:
# Tubulin (Bos taurus) = Tubulin (Bos taurus) (UniProt Q6B856+Q862L2+Q862F3); assay: Displacement of [3H]colchicine from bovine brain tubulin at 500 uM after 10 mins by liquid scintillation counting
# Tubulin [1] = target: T1, Tubulin (Bos taurus, UniProt Q6B856+Q862L2+Q862F3); assay: Inhibition of bovine brain tubulin assessed as extent of assembly preincubated for 15 mins by turbidimetry
# How it was run: (§1)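 Bovine brain tubulin at 10 µM (1.0 mg/mL) in 0.8 M monosodium glutamate pH 6.6 with 4% DMSO and varying compound was preincubated 15 min at 30 °C, then chilled. GTP was added to 0.4 mM final and the temperature jumped from 0 to 30 °C. Turbidity was followed at 350 nm, scoring either maximum rate or extent of assembly at 20 min.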
# Tubulin [2] = target: T1, Tubulin; assay: Inhibition of bovine brain tubulin assessed as rate of assembly preincubated for 15 mins by turbidimetry
# How it was run: as §1
# HeLa [3] = assay: Induction of apoptosis in human HeLa cells assessed as reduction in Mcl-1 expression at 25 uM after 24 hrs by Western blot analysis; type: functional, cell-based
# How it was run: (§2)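 HeLa cells treated 24 or 48 h at 25 µM, then lysed. 20 µg protein per lane was run on SDS-PAGE and transferred to PVDF. Membranes were probed 2 h at room temperature for cleaved caspase-9, caspase-3, cleaved PARP, Bcl-2, Mcl-1 or Bax, with peroxidase secondary antibody and ECL. β-Actin reprobe served as loading control.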
# HT-29 = assay: Antiproliferative activity against human HT-29 cells assessed as reduction in cell viability after 72 hrs by MTT assay; type: functional, cell-based; conditions: HT-29, 72 h
# How it was run: (§3)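 Cells kept in RPMI-1640 (Jurkat, SEM, RS4;11) or DMEM (A549, HeLa, IGROV-1, HT-29) with 10% FBS plus penicillin/streptomycin. 8×10^3 cells per well were left 18 h at 37 °C in 5% CO2. Medium was then replaced with fresh medium holding graded compound concentrations from 10 mM DMSO stocks. Cells were incubated 72 h and viability read by MTT. IC50 is the mean ± SEM from dose–response curves of at least three independent experiments.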
# HeLa [4] = assay: Induction of apoptosis in human HeLa cells assessed as early apoptotic cells at 25 uM after 24 hrs using Annexin-V/PI staining by flow cytometry (reference value: 5.26 %); type: functional
# HeLa [5] = assay: Cell cycle arrest in human HeLa cells assessed as accumulation at G2/M phase at 10 to 25 uM after 24 hrs by flow cytometry; type: functional, cell-based
# How it was run: (§4)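 5×10^5 HeLa or Jurkat cells exposed to graded compound concentrations for 24 h. Cells were fixed in ice-cold 70% ethanol, lysed with RNase A/0.1% Triton X-100 buffer and stained with propidium iodide. DNA content was read by flow cytometry. Phase percentages are mean ± SEM of three independent experiments.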
# HeLa [6] = assay: Downregulation of phosphorylated form of cdc25c protein level in human HeLa cells at 25 uM after 24 hrs by Western blot analysis; type: functional, cell-based
# How it was run: (§5)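 HeLa cells treated 24 or 48 h at 25 µM, then washed in PBS and lysed 30 min on ice. 20 µg protein per lane was resolved on 7.5–15% SDS-PAGE and blotted to PVDF. Blots were probed for cyclin B, p-cdc2 Tyr15, cdc25C and γH2A.X, with β-actin reprobe as loading control and ECL detection.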
# HeLa [7] = assay: Induction of apoptosis in human HeLa cells assessed as reduction in Mcl-1 expression at 25 uM after 48 hrs by Western blot analysis; type: functional, cell-based
# How it was run: as §2
# PBL [8] = assay: Cytotoxicity against resting human PBLs assessed as reduction in cell growth; type: cell-based
# How it was run: (§6)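 Peripheral blood lymphocytes from healthy donors, tested either resting (no PHA) or PHA-stimulated. Value is the concentration reducing cell growth by 50%, mean ± SEM of three separate experiments.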
# HeLa [9] = assay: Cell cycle arrest in human HeLa cells assessed as accumulation at G2/M phase after 24 hrs by flow cytometry; type: functional, cell-based
# How it was run: as §4
# [10] = Antiproliferative activity against human RS4:11 cells assessed as reduction in cell viability after 72 hrs by MTT assay; type: functional, cell-based; conditions: RS4-11, 72 h
# How it was run: as §3
# LoVo = assay: Antiproliferative activity against human LoVo cells assessed as reduction in cell viability after 72 hrs by MTT assay; type: functional, cell-based
# HeLa [11] = assay: Induction of apoptosis in human HeLa cells after 24 to 48 hrs using Annexin-V/PI staining by flow cytometry; type: functional, cell-based
# HeLa [12] = assay: Induction of apoptosis in human HeLa cells assessed as mitochondrial membrane depolarization at 6.2 to 50 uM using JC-1 staining-based fluorescence assay; type: functional, cell-based; conditions: TDE = time-dependent effect
# How it was run: (§7)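 Mitochondrial membrane potential was read with the JC-1 dye in HeLa cells after 24 or 48 h at graded concentrations. Data are mean ± SEM of three independent experiments.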
# PBL [13] = assay: Cytotoxicity against PHA-stimulated human PBLs assessed as reduction in cell growth; type: cell-based
# How it was run: as §6
# [14] = Antiproliferative activity against human SEM cells assessed as reduction in cell viability after 72 hrs by MTT assay; type: functional, cell-based
# How it was run: as §3
# IGROV-1 = assay: Antiproliferative activity against human IGROV1 cells assessed as reduction in cell viability after 72 hrs by MTT assay; type: functional, cell-based; conditions: IGROV-1, 72 h
# How it was run: as §3
# HeLa [15] = assay: Induction of apoptosis in human HeLa cells assessed as caspase 9 cleavage at 25 uM after 24 to 48 hrs by Western blot analysis; type: functional, cell-based
# How it was run: as §2
# HeLa [16] = assay: Induction of apoptosis in human HeLa cells assessed as reduction in Bcl-2 expression at 25 uM after 48 hrs by Western blot analysis; type: functional, cell-based
# How it was run: as §2
# HeLa [17] = assay: Induction of apoptosis in human HeLa cells assessed as ROS production at 6.2 to 50 uM after 24 to 48 hrs using H2-DCFDA -based flow cytometry relative to control; type: functional, cell-based
# How it was run: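 HeLa cells incubated 24 or 48 h at the indicated concentrations, stained with H2-DCFDA and analysed by flow cytometry. Data are mean ± SEM of three independent experiments.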
# HeLa [18] = assay: Induction of apoptosis in human HeLa cells assessed as late apoptotic cells at 25 uM after 24 hrs using Annexin-V/PI staining by flow cytometry (reference value: 4.31 %); type: functional
# HeLa [19] = assay: Induction of apoptosis in human HeLa cells assessed as late necrotic cells at 25 uM after 24 hrs using Annexin-V/PI staining by flow cytometry (reference value: 3.70 %); type: functional
# Jurkat [20] = assay: Cell cycle arrest in human Jurkat cells assessed as accumulation at G2/M phase after 24 hrs by flow cytometry; type: functional, cell-based
# How it was run: as §4
# Jurkat [21] = assay: Antiproliferative activity against human Jurkat cells assessed as reduction in cell viability after 72 hrs by MTT assay; type: functional, cell-based
# How it was run: as §3
# HeLa [22] = assay: Induction of DNA damage in human HeLa cells assessed as increase in phosphorylated form of histone gamma-H2A.X level at 25 uM after 24 hrs by Western blot analysis; type: functional, cell-based
# How it was run: as §5
# HeLa [23] = assay: Induction of apoptosis in human HeLa cells assessed as PARP cleavage at 25 uM after 24 to 48 hrs by Western blot analysis; type: functional, cell-based
# How it was run: as §2
# HeLa [24] = assay: Upregulation of cyclin B protein level in human HeLa cells at 25 uM after 24 hrs by Western blot analysis; type: functional, cell-based
# CCRF-CEM = assay: Antiproliferative activity against human CEM cells assessed as reduction in cell viability after 72 hrs by MTT assay; type: functional, cell-based
# Tubulin [25] = target: T1, Tubulin; assay: Displacement of [3H]colchicine from bovine brain tubulin assessed as rate of assembly after 10 mins by liquid scintillation counting
# HeLa [26] = assay: Induction of apoptosis in human HeLa cells assessed as caspase 3 cleavage at 25 uM after 24 to 48 hrs by Western blot analysis; type: functional, cell-based
# How it was run: as §2
# HeLa [27] = assay: Induction of apoptosis in human HeLa cells at 6.2 to 50 uM using Annexin-V/PI staining by flow cytometry; type: functional, cell-based; conditions: TDE = time-dependent effect
# HeLa [28] = assay: Downregulation of cdc25c protein level in human HeLa cells at 25 uM after 24 hrs by Western blot analysis; type: functional, cell-based; conditions: in the assay text read “after 48 hrs” for “after 24 hrs”
# How it was run: as §5
# HeLa [29] = assay: Induction of apoptosis in human HeLa cells assessed as reduction in Bcl-2 expression at 25 uM after 24 hrs by Western blot analysis; type: functional, cell-based
# How it was run: as §2
# HeLa [30] = assay: Induction of apoptosis in human HeLa cells assessed as mitochondrial membrane depolarization after 24 to 48 hrs using JC-1 staining-based fluorescence assay; type: functional, cell-based
# How it was run: as §7
# HeLa [31] = assay: Upregulation of aurora kinase A protein level in human HeLa cells at 25 uM after 24 hrs by Western blot analysis; type: functional, cell-based
# HeLa [32] = assay: Antiproliferative activity against human HeLa cells assessed as reduction in cell viability after 72 hrs by MTT assay; type: functional, cell-based
# How it was run: as §3
# HeLa [33] = assay: Induction of apoptosis in human HeLa cells assessed as viable cells at 25 uM after 24 hrs using Annexin-V/PI staining by flow cytometry (reference value: 86.7 %); type: functional; conditions: read-out: Activity
# Jurkat [34] = assay: Cell cycle arrest in human Jurkat cells assessed as accumulation at G2/M phase at 10 to 25 uM after 24 hrs by flow cytometry; type: functional, cell-based
# How it was run: as §4
# HeLa [35] = assay: Cell cycle arrest in human HeLa cells assessed as accumulation at G2/M phase at 25 uM after 24 hrs by flow cytometry; type: functional
# How it was run: as §4
# HeLa [36] = assay: Upregulation of cdc25c protein level in human HeLa cells at 25 uM after 24 hrs by Western blot analysis; type: functional, cell-based
# CA46 [37] = assay: Cell cycle arrest in human CA46 cells assessed as accumulation at G2/M phase at 5 times IC50 by flow cytometry; type: functional
# CA46 [38] = assay: Cell cycle arrest in human CA46 cells assessed as reduction in mitotic index by Giemsa staining method relative to control; type: functional; set-up: scale not given: the % may be the effect or the level left
# How it was run: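 CA46 Burkitt lymphoma cells grown in RPMI 1640 with 17% FBS and 2 mM L-glutamine at 37 °C, 5% CO2, treated 16 h. Cells were swollen 10 min in half-strength PBS, fixed in 0.5% acetic acid–1.5% ethanol, then spread from 25% acetic acid/75% ethanol. Slides were Giemsa-stained. Mitotic cells were those with condensed chromosomes and no nuclear membrane, with ≥200 cells counted per condition.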
smiles,measurement,setting,value
COc1ccc2c(c1OC)C(=O)O[C@@H]2[C@H]1c2c(cc3c(c2OC)OCO3)CCN1C [NOSCAPINE],inhibition,Tubulin (Bos taurus),44%
same,IC50,Tubulin [1],> 400 µM
same,IC50,Tubulin [2],170 µM
COc1ccc2c(c1OC)C(=O)O[C@@H]2[C@H]1c2c(c(-c3ccccc3)c3c(c2OC)OCO3)CCN1C,Activity,HeLa [3],Active
same,pIC50,HT-29,4.44
same,Activity,HeLa [4],15.9%
same,inhibition,Tubulin (Bos taurus),14%
same,Activity,HeLa [5],Active
same,Activity,HeLa [6],Active
same,Activity,HeLa [7],Active
same,IC50,Tubulin [1],> 400 µM
same,pIC50,PBL [8],< 3.70
same,Activity,HeLa [9],Dose-dependent effect
same,pIC50,[10],5.62
same,pIC50,LoVo,4.37
same,Activity,HeLa [11],Dose-dependent effect
same,Activity,HeLa [12],tde
same,pIC50,PBL [13],4.26
same,pIC50,[14],5.49
same,pIC50,IGROV-1,4.17
same,Activity,HeLa [15],Active
same,Activity,HeLa [16],Active
same,Activity,HeLa [17],Active
same,Activity,HeLa [18],18.4%
same,Activity,HeLa [19],18.1%
same,Activity,Jurkat [20],Dose-dependent effect
same,pIC50,Jurkat [21],5.27
same,Activity,HeLa [22],Active
same,IC50,Tubulin [2],> 400 µM
same,Activity,HeLa [23],Active
same,Activity,HeLa [24],Active
same,pIC50,CCRF-CEM,5.28
same,IC50,Tubulin [25],> 400 µM
same,Activity,HeLa [26],Active
same,Activity,HeLa [27],tde
same,Activity,HeLa [28],Active
same,Activity,HeLa [29],inactive
same,Activity,HeLa [30],Dose-dependent effect
same,Activity,HeLa [31],Active
same,pIC50,HeLa [32],5.13
same,viability at 25 µM,HeLa [33],7.53%
same,Activity,Jurkat [34],Active
same,Activity,HeLa [35],>80%
same,Activity,HeLa [36],Active
COc1ccc(/C=C\c2cc(OC)c(OC)c(OC)c2)cc1O [COMBRETASTATIN A4],Activity,CA46 [37],>80%
same,Activity,CA46 [38],46%
